Results of several laboratories.
Lines come from different studies, so protocols differ.
Target: Serine/threonine-protein kinase PLK3 (PLK3, Homo sapiens, UniProt Q9H4B4)

Structure (SMILES)	assay	conditions	remaining binding [%]
C[C@@H]1CN(c2cc(-c3n[nH]c4ccc(OC5(C)CC5)cc34)ncn2)C[C@H](C)O1	cell-free assay, competition with immobilised ligand	0.1 µM	84
C=CC(=O)N1CCC(C(=O)NCC(=O)N2CCN(c3nc(-c4cnc(N)nc4C(F)F)nc(N4CCOCC4)n3)CC2)CC1	binding, competition with immobilised ligand	1 µM	58
C[C@H](c1ccnc(Nc2nc3ccc(-c4cc(N(C)C)ncn4)cc3[nH]2)c1)N1CCN(C(=O)CC(F)(F)F)CC1	cell-free assay, competition with immobilised ligand	0.1 µM	100
COc1cnc(Nc2cccc(S(N)(=O)=O)c2)nc1N1CCN(c2ccccc2)CC1	binding, competition with immobilised ligand	1 µM	95
O=C(O)c1cc(-c2ccc(C3CCNCC3)cc2)c2ccc(-c3ccc(C(F)(F)F)cc3)cc2c1	cell-free assay, competition with immobilised ligand	1 µM	100
C[C@@H]1CN(c2ccc3ncc(-c4ccc5[nH]nc(C6CC6)c5c4)n3n2)C[C@H](C)O1	binding, competition with immobilised ligand	0.5 µM	98
CC(=O)N1CCC(c2ccc(C(=O)NC3=NCCN3)cc2C(F)(F)F)CC1	cell-free assay, competition with immobilised ligand	1 µM	78
N[C@@H]1CCN(c2nccc(-c3cnn4ncccc34)n2)C1	binding	1 µM	100
FC(F)(F)Oc1cccc(-c2cnc3ccc(-c4ccncc4)nn23)c1	cell-free assay, competition with immobilised ligand	5 µM	63
O=C(NCCCN1CCOCC1)c1ccc(Nc2nccc(-c3cc4ccccc4s3)n2)cc1	binding, competition with immobilised ligand	1 µM	42
C[C@H]1CCN(c2nccc(-c3cnn4ncccc34)n2)C1	binding	1 µM	75
O=C(c1ccc(Nc2nccc(-c3cc4ccccc4s3)n2)cc1)N1CCC(N2CCCC2)CC1	binding, competition with immobilised ligand	1 µM	81
COc1ncc2cc3ccccc3nc2c1C#N	cell-free assay, competition with immobilised ligand	5 µM	69
COc1cnc(Nc2cccc(S(N)(=O)=O)c2)nc1N1CCN(c2ccccc2)C(=O)C1	binding, competition with immobilised ligand	1 µM	63
C[C@H](c1ccc(F)cc1)N(Cc1cccc(C(=O)O)c1)C(=O)c1cnc2ccccc2c1	cell-free assay, competition with immobilised ligand	1 µM	100
O=C(NCC1CCOCC1)c1n[nH]cc1NC(=O)c1c(F)cccc1F	binding, competition with immobilised ligand	1 µM	89
CN(C)c1nccc(-c2cnn3ncccc23)n1	binding	1 µM	83
O=C(Nc1cccnn1)N1CC(C/C=C/c2cncc(Oc3ccc(C(F)(F)F)cn3)n2)C1	cell-free assay, competition with immobilised ligand	1 µM	80
CN(C)c1ncc(F)c(-c2cnn3ncccc23)n1	binding	1 µM	79
O=C(c1ccc(Nc2ncc(Cl)c(-c3cc4ccccc4s3)n2)cc1)N1CCC(N2CCCC2)CC1	binding, competition with immobilised ligand	1 µM	58
CN(C)c1nccc(-c2cnc3ncccn23)n1	binding	1 µM	66
C[C@@H](c1ccc(-n2cnc3c(N)ncnc32)cc1)N1CCc2nn(C)c(Cc3ccccc3)c2C1=O	binding, competition with immobilised ligand	0.1 µM	76
CN(C)c1ncnc(-c2ccc3nc(Nc4cc(CN5CCN(C(=O)CC(F)(F)F)CC5)ccn4)[nH]c3c2)c1Cl	cell-free assay, competition with immobilised ligand	1 µM	100
COc1ccnn2ncc(-c3ccnc(N(C)C)n3)c12	binding	1 µM	75
